Screens deposited in PubChem by several laboratories.
Most compounds without a hit are left out; they make up all but 2.4% or so of the library.
mABHD4 FP: inhibitors of mouse ABHD4; Q8VD66; purified mABHD4, FP-Rh probe fluorescence polarization; inhibition, % at 8.92 µM; 0.54% of 370,000 active; AID 720543;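 active means inhibition exceeding the mean over every tested compound plus 3 SD, cut at about 30% in these data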;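 further: 0% = plate median of compound wells and 100% = S159A mutant with DMSO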
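System: mouse ABHD4 enzyme, wild type / Medium: HEPES pH 7.0, NaCl, Pluronic buffer / Reagent: FP-Rh activity-based fluorescent probe / Control set: S159A mutant high control, sample median low control / Detection: fluorescence polarization with parallel and perpendicular emission, 525/598 nm / Schedule: 45 min + 60 min at 25 °C / Compound dosing: 8.92 µM, single dose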
HTRA1 inhibitor: blocks human HTRA1 serine peptidase | 0.5% of 340,000 active | recombinant HTRA1, FP-rhodamine activity-based probe, fluorescence polarization | AID 504803 | inhibition, % at 5.96 µM; in the data active means inhibition above about 36%;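 further: 0% = enzyme with DMSO and 100% = wells lacking enzyme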
SIAE primary: blocks human sialic acid acetylesterase; SIAE FP-Rh probe binding, fluorescence polarization; inhibition, % at 9.66 µM; AID 1053197; Q9HAT2; 0.69% of 370,000 active;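 active means inhibition above a cutoff: mean of compounds within the control limits plus 3 SD of those, cut at about 17% in these data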;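 further: 0% = plate median of compound wells and 100% = probe without SIAE protein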
Target sequence (Q9HAT2 whole entry, looked up): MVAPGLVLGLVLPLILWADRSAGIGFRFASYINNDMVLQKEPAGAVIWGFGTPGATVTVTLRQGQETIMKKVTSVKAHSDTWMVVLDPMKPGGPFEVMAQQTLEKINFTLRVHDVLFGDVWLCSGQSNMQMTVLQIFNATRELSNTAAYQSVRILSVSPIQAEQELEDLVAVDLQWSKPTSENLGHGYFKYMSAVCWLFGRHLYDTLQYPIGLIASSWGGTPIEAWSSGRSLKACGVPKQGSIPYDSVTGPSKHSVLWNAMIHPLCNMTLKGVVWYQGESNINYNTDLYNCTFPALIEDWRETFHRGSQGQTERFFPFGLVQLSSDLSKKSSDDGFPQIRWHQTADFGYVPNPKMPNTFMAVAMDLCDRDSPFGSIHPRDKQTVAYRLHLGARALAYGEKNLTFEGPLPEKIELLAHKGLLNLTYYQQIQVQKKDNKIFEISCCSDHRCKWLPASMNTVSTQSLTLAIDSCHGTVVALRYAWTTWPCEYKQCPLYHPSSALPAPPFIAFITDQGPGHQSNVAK
PRMT1 FP inh: blocks human protein arginine methyltransferase 1; Q99873; recombinant PRMT1, activity-based probe fluorescence polarization; inhibition, % at 2.79 µM; 1.3% of 370,000 active; AID 652257;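 active means inhibition above about 21% made by adding two undisclosed values, limit read from the data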
GASC-1 inh: inhibitors of human GASC-1 (JMJD2C) demethylase; GST-JMJD2C(1-420) H3K9me3 demethylation, DELFIA europium; Q9H3R0; AID 2099; inhibition, % at 2.35 µM; 0.069% of 330,000 active;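 active means more than half of a compound's replicate wells show inhibition beyond 50%, single wells judged on their own value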;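 further: signal counts dimethyl H3K9 product captured on neutravidin plate; 0% = median of DMSO wells and 100% = 0.3 times that DMSO median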
PRMT1 confirm: confirmation of human PRMT1 inhibitors | shares compounds with PRMT1 FP inh | recombinant His-PRMT1, activity-based probe fluorescence polarization | inhibition, % at 2.79 µM | 42% of 3,300 active;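 active means mean inhibition across replicates above the hit cutoff derived for the earlier primary screen, cut at about 22% in these data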
Starred values were filed as active, the others as inactive; / = no result shown.

SMILES | mABHD4 FP | HTRA1 inhibitor | SIAE primary | PRMT1 FP inh | GASC-1 inh | PRMT1 confirm
CC(C)N1CC=C2C(C#N)=C(N)C(C#N)(C#N)[C@H](c3ccoc3)[C@H]2C1 | / | / | / | / | 6 | /
CC(C)(C)c1ccc(CNc2nc(-c3ccccn3)nnc2-c2ccccc2)cc1 | 22 | / | -10 | 6 | / | /
CCOC(=O)c1ccc(N2C(=O)CC(Sc3nnc(C)s3)C2=O)cc1 (stereo not drawn) | -5 | -3 | 5 | 72* | -1 | 76*
O=S(=O)(NCc1ccc(Cl)cc1)c1ccc(Br)cc1C1CC[C@@H](O)C1 (stereo partly drawn) | -25 | / | -4 | 8 | / | /
CCCC1CCC2(CCCN2CCOC(=S)Nc2ccccc2Cl)CC1 (stereo not drawn) | 3 | / | -6 | 3 | / | /
CC(C)NC(=S)NNc1nc2ccccc2s1 | 10 | -3 | 0 | 60* | 6 | 57*
Cc1nn(C)cc1/C=N/NC(=S)Nc1ccccc1 | 1 | 8 | 6 | 39* | 6 | 4
Cn1cccc1C(=O)OCC(=O)NCc1ccc2c(c1)OCO2 | 10 | -6 | 8 | 126* | 12 | 3
S=c1[nH]nc(-c2ccco2)n1/N=C/c1ccc(Cl)cc1 | 5 | 5 | 10 | 25* | -9 | 20
CCC(=O)N1CCc2cc(Br)c(S(=O)(=O)N3CCC(C(=O)NC(C)(C)C)CC3)cc21 | -2 | / | 12 | 1 | / | /
COc1ccc(S(=O)(=O)N2CCOCC2)cc1NC(=O)CSc1nnc(C2CC2)n1C1CC1 | 8 | 1 | -6 | 40* | / | 0
Cc1[nH]n(-c2ccccc2)c(=S)c1C=NCCCN=Cc1c(C)[nH]n(-c2ccccc2)c1=S | 6 | 4 | 12 | 81* | -4 | 44*
CCOC(=O)c1sc2nc(CC(=O)OC)nc(NCC(=O)OC)c2c1C | 0 | 0 | -5 | 3 | 3 | /
